Type in all cases: functional, cell-based
For assay [1], the system named is HeLa. Nature of the assay: Cytotoxicity against human HeLa cells after 24 to 72 hrs by MTT assay. The gist of the method:
(§1)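 Cells seeded at 5 × 10^4 cells/mL and held 24 h at 37 °C before the test compound was added as a DMSO solution at a range of concentrations. MTT staining was done after 24, 48 and 72 h. Absorbance was read at 490 nm against a negative control. IC50 was the concentration giving 50% cell death, taken from a plot of concentration versus % viability. Camptothecin served as positive control.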
Background: Tetrazolium dyes change colour on reduction, which living cells bring about.

In assay [2] the test system is HepG2. Nature of the assay: Cytotoxicity against human HepG2 cells after 24 to 72 hrs by MTT assay. The gist of the method: as §1
Assay [3] relates to K562. Nature of the assay: Cytotoxicity against human K562 cells after 24 to 72 hrs by MTT assay. The gist of the method:
as §1

The subject of assay [4] is DU-145. Description: Cytotoxicity against human DU145 cells after 24 to 72 hrs by MTT assay. The method in brief: as §1

SMILES strings stand for the structures. Some results are limits rather than exact numbers.

Regarding `CO[C@H]1C=C2[C@@](OC)(C[C@H]3[C@@H]([C@@H](OC(C)=O)[C@H](OC(C)=O)[C@@]4(O)C(C)(C)CC[C@H](OC(C)=O)[C@]34C)[C@]2(C)O)O1`, the IC50 was greater than 50 µM in assay [1], 11.5 µM in assay [2], 9.2 µM in assay [3] and greater than 50 µM in assay [4].
As for `CCO[C@]1(C)[C@@H]2[C@@H](OC(C)=O)[C@H](OC(C)=O)[C@@]3(O)C(C)(C)CC[C@H](OC(C)=O)[C@]3(C)[C@H]2C[C@]12C(=O)O[C@@H]1O[C@@H]12`, the concentration for half-maximal inhibition (IC50) in assay [1] was 12.1 µM; in assay [2] it was greater than 50 µM; in assay [3], 9.9 µM; in assay [4] it was 17.1 µM.
`CC(=O)O[C@H]1[C@@H]2OC(=O)[C@@H]3c4ccoc4C[C@@H]([C@@H]23)[C@@]2(C)[C@@H](O)CCC(C)(C)[C@]12O`: the half-maximal inhibitory concentration (IC50) is greater than 50 µM in assay [1], 8 µM in assay [2], greater than 50 µM in assay [3] and 12 µM in assay [4].
On to `CC[C@@]1(O)C(=O)OCc2c1cc1n(c2=O)Cc2cc3ccccc3nc2-1` [CAMPTOTHECIN], for which the IC50 in assay [1] was found to be 0.5 µM; in assay [2], 0.6 µM; in assay [3] it was 0.4 µM; in assay [4] it was 0.8 µM.

Broadly, the IC50 is the concentration that inhibits the measured activity by half. A higher IC50 goes with a need for much substance.
